According to ChEMBL document CHEMBL4177575 (Bioorg Med Chem, 2017):
Activity calls are given as the source filed them. No cut-off for these calls is given here.

Tests used:
[1] = system: HepG2; assay: Cytotoxicity against human HepG2 cells assessed as reduction in cell viability incubated for 72 hrs by MTT assay; assay type: functional, cell-based; conditions: HepG2, 72 h
How it was run: (§1)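 Cells grown in MEM with 10% FBS; about 4×10^3 cells per well, pre-incubated 24 h at 37 °C in 5% CO2, then exposed to compound for 72 h. Seven concentrations, threefold serial dilution from 100 ug/mL initial. MTT at 5 µg/mL terminal concentration for 4 h; formazan dissolved in DMSO, absorbance read at 492 nm against 630 nm reference. IC50 is the average of two determinations.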

[2] = system: PC-3; assay: Cytotoxicity against human PC3 cells assessed as reduction in cell viability incubated for 72 hrs by MTT assay; assay type: functional, cell-based; how it was run: as §1
[3] = target: Vascular endothelial growth factor receptor 2 (Homo sapiens, UniProt P35968); assay: Inhibition of VEGFR2 (unknown origin) incubated for 10 mins using FAM-labeled peptide and ATP by mobility shift assay
[4] = target: Serine/threonine-protein kinase B-raf (Homo sapiens, UniProt P15056); assay: Inhibition of BRAF (unknown origin) incubated for 10 mins using FAM-labeled peptide and ATP by mobility shift assay
[5] = target: Hepatocyte growth factor receptor (Homo sapiens, UniProt P08581); assay: Inhibition of c-MET (unknown origin) incubated for 10 mins using FAM-labeled peptide and ATP by mobility shift assay
How it was run: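 Mobility shift assay in 384-well plates. Kinase buffer: 50 mM HEPES pH 7.5, 10 mM MgCl2, 0.0015% Brij-35, 2 mM DTT. Compound, diluted from a 500 μM DMSO stock, preincubated with enzyme 10 min at room temperature. FAM-labelled peptide and ATP then added and the reaction run at 28 °C. Stopped with EDTA-containing buffer and read on Caliper. Inhibition = (max−conversion)/(max−min)×100, with DMSO wells as max and enzyme-free wells as min.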

[6] = target: Epidermal growth factor receptor (Homo sapiens, UniProt P00533); assay: Inhibition of EGFR (unknown origin) incubated for 10 mins using FAM-labeled peptide and ATP by mobility shift assay
[7] = system: A549; assay: Induction of morphological changes in human A549 cells assessed as induction of cell shrinking at 1.85 uM incubated for 12 hrs by acridine orange dye based inverted microscopy and fluorescence microscopy; assay type: functional
How it was run: (§2)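 Untreated control included. A549 cells exposed 12 h at 1.85 μM, then single-stained with acridine orange. Nuclei and morphology examined by inverted and fluorescence microscopy.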

[8] = system: A549; assay: Induction of morphological changes in human A549 cells assessed as induction of DNA fragmentation at 1.85 uM incubated for 12 hrs by acridine orange dye based inverted microscopy and fluorescence microscopy; assay type: functional, cell-based; how it was run: as §2
[9] = system: A549; assay: Induction of apoptosis in human A549 cells assessed as early apoptotic cell level at 3 uM incubated for 48 hrs by Annexin VFITC and propidium iodide staining based flow cytometry (reference value: 0.64%); assay type: functional
How it was run: (§3)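 A549 cells seeded in RPMI 1640 and treated 48 h at 3, 6 or 12 µM. Cells then stained with Annexin V-FITC plus propidium iodide, 30 min at 4 °C in the dark, and analysed on a FACS Calibur flow cytometer.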

[10] = system: A549; assay: Induction of apoptosis in human A549 cells assessed as viable cell level at 6 uM incubated for 48 hrs by Annexin VFITC and propidium iodide staining based flow cytometry (reference value: 93.27%); assay type: functional; how it was run: as §3
[11] = system: A549; assay: Induction of apoptosis in human A549 cells assessed as necrotic cell level at 12 uM incubated for 48 hrs by Annexin VFITC and propidium iodide staining based flow cytometry (reference value: 2.69%); assay type: functional; how it was run: as §3

Sequence of Vascular endothelial growth factor receptor 2 (P35968 whole entry): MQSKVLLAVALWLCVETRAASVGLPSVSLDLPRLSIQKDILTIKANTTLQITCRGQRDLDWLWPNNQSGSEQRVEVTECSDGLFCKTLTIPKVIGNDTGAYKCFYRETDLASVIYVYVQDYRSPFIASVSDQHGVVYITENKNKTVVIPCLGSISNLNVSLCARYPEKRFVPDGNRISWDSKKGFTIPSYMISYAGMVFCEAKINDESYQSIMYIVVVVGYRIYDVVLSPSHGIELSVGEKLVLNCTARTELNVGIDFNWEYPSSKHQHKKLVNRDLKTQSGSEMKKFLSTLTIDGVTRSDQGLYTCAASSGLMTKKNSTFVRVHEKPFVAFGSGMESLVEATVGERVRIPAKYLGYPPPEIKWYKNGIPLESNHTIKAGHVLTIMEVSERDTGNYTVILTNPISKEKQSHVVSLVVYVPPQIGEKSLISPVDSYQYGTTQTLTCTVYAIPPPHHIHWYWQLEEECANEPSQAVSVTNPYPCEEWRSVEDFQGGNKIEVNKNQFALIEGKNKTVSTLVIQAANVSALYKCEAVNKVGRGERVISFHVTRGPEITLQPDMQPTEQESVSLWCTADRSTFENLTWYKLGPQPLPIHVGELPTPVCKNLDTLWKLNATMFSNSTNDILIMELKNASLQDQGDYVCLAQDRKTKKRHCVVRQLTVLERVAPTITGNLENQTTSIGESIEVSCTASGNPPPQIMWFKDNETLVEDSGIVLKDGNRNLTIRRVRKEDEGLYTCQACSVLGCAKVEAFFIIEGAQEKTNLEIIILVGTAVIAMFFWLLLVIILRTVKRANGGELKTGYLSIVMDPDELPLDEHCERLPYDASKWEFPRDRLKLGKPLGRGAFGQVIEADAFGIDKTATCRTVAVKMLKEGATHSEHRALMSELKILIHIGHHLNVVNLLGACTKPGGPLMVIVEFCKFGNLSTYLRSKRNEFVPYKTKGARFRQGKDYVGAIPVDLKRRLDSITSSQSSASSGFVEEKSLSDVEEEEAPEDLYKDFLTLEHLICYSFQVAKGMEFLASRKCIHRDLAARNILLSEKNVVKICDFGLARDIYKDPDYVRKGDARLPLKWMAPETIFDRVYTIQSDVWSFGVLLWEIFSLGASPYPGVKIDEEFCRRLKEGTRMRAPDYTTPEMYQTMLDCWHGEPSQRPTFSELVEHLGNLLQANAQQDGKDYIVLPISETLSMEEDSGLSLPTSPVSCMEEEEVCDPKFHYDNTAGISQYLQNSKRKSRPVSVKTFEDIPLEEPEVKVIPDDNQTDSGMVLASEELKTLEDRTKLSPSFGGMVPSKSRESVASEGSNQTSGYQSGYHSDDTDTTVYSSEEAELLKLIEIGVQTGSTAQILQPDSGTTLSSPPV
Sequence of Hepatocyte growth factor receptor (P08581 whole entry): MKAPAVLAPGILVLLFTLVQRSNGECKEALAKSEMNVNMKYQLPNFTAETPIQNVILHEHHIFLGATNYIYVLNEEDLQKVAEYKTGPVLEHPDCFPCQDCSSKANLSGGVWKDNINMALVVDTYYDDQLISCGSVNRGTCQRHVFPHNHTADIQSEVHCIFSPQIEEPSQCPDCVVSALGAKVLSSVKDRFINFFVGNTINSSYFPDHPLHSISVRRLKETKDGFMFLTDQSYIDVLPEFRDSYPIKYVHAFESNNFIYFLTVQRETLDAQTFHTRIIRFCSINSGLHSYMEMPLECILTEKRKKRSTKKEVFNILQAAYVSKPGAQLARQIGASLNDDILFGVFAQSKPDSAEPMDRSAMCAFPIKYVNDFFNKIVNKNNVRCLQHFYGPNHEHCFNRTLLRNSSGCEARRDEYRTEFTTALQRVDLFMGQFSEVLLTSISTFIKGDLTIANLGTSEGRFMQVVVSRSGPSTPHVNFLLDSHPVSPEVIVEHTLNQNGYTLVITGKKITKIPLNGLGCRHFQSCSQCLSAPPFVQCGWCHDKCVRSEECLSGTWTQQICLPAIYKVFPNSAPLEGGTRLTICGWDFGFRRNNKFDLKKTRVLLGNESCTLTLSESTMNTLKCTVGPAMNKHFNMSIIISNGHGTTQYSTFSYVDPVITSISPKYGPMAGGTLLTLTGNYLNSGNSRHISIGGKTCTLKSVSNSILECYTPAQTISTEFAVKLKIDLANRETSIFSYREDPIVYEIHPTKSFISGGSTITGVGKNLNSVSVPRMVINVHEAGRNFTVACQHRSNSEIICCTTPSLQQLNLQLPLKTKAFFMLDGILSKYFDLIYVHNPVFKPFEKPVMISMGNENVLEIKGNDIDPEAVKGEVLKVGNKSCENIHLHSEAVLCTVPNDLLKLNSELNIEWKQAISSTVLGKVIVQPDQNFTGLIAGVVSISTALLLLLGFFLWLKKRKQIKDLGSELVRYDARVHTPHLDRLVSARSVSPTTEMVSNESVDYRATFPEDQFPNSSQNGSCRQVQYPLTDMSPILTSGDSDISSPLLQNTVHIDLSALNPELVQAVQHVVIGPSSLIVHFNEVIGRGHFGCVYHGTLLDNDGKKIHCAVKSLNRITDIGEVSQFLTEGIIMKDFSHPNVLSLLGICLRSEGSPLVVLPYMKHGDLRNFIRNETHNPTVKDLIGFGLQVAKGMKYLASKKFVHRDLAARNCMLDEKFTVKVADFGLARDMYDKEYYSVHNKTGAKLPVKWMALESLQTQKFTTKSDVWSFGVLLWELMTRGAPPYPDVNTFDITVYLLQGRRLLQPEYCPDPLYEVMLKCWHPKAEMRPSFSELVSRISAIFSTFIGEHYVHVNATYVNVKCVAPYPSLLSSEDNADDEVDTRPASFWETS
Sequence of Epidermal growth factor receptor (P00533 whole entry): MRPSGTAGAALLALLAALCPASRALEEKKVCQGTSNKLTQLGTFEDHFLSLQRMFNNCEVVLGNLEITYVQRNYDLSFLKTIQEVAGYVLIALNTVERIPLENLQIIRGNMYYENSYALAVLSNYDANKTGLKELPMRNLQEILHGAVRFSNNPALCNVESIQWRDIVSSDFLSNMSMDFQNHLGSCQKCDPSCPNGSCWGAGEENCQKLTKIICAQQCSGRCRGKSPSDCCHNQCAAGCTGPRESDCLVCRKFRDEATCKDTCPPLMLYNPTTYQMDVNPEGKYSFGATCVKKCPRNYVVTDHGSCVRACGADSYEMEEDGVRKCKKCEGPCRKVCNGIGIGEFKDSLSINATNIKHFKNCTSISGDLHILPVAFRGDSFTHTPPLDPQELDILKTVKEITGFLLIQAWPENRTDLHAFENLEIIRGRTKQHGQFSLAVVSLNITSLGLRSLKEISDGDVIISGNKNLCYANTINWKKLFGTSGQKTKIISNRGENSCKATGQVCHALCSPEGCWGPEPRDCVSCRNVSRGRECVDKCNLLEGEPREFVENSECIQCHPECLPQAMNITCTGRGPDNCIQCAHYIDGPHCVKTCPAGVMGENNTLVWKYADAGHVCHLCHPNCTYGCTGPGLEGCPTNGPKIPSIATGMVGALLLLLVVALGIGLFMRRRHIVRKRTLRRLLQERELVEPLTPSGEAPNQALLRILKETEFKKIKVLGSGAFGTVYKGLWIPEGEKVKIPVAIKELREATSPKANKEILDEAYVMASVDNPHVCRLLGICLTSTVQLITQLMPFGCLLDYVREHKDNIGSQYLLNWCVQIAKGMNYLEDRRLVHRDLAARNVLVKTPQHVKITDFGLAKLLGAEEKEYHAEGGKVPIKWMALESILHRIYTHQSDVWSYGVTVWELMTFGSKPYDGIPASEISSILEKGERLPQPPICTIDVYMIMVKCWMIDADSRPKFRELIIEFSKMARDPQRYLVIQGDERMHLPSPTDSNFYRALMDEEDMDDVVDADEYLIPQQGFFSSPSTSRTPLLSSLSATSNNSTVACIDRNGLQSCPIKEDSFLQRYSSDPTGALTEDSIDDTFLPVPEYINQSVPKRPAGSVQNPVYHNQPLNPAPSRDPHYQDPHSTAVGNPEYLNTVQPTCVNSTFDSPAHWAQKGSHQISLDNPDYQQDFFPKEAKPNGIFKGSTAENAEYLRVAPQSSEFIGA
Sequence of Serine/threonine-protein kinase B-raf (P15056 whole entry): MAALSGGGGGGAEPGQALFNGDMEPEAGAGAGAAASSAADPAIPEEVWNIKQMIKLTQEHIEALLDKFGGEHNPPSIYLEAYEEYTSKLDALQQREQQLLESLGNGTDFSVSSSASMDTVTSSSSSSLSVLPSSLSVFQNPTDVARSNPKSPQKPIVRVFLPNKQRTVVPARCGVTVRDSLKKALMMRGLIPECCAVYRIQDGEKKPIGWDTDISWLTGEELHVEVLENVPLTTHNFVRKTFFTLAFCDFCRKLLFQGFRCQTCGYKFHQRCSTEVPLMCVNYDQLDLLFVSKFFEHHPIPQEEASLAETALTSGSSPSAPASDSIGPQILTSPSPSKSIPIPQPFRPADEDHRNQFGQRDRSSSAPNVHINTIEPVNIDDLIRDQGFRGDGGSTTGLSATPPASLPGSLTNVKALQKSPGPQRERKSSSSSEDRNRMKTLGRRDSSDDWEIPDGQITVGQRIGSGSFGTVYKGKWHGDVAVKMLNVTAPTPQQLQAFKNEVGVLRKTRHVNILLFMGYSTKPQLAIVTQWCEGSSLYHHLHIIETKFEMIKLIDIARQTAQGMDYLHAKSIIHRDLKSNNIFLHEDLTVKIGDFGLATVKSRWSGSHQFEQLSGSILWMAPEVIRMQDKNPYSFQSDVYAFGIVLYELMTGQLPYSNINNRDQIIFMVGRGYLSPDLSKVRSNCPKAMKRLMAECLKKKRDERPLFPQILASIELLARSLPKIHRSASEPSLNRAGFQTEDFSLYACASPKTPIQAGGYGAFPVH

- IC50 [3]: 0.56 µM
- IC50 [4]: 3.4 µM
- IC50 [5]: 0.54 µM
- IC50 [6]: > 10 µM
Structure (SMILES): CNC(=O)c1cc(Oc2ccc(C3=NNC(c4cccc(Br)c4)C3)cc2)ccn1 (configuration not stated)
- IC50 [1]: 1.85 µM
- Activity [2]: Dose-dependent effect
- IC50 ([2]; PC-3, 72 h): 3.54 µM
- Activity [7]: Active
- Activity [8]: Active
- Activity [9]: 2.2%
- Activity [10]: 81.93%
- Activity [11]: 2.45%
